# Test results published in ChEMBL document CHEMBL4024715, “An in vitro and in vivo evaluation of new potential trans-sialidase inhibitors of Trypanosoma cruzi predicted by a computational drug repositioning method” (Eur J Med Chem, 2017).
# Activity calls are given as the source filed them. The calls are words filed in the database; no cut-off is given here.
# Columns and labels:
# [1] = target: T1, Trans-sialidase (Trypanosoma cruzi) (UniProt Q26964); test: Inhibition of Trypanosoma cruzi trans-sialidase at 1 mM using N-acetyllactosamine as substrate in presence of 3'-sialyllactose measured after 15 mins by HPAEC-PAD relative to control
# T1 sequence (whole entry): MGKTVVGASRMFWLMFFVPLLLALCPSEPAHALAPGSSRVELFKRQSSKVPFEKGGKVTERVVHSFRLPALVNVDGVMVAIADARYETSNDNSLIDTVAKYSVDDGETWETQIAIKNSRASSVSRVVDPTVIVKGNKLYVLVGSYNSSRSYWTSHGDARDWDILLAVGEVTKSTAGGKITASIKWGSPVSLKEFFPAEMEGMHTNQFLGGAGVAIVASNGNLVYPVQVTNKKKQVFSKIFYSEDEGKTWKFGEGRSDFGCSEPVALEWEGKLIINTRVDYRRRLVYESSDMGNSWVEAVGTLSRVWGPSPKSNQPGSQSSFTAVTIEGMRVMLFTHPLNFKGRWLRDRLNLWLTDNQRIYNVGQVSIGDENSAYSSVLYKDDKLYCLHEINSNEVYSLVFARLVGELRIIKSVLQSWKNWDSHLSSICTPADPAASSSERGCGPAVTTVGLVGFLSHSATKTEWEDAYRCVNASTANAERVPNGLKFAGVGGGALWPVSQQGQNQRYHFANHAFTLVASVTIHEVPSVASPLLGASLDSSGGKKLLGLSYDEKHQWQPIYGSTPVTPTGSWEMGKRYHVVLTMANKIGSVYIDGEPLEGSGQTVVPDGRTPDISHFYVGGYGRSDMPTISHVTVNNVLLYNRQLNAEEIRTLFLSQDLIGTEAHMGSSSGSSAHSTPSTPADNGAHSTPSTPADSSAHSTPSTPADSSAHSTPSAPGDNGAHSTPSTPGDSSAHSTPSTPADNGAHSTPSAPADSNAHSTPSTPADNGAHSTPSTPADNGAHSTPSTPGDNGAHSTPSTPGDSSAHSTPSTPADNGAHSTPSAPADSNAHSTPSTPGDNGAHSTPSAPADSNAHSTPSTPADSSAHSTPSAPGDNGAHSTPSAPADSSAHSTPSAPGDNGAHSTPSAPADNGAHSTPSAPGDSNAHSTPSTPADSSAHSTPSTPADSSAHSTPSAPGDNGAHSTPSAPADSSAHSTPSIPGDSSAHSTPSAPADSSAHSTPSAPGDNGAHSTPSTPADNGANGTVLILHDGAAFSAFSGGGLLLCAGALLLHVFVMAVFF
# How it was run: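 Purified T. cruzi Ts (300 ng) incubated 15 min at room temperature in 20 mM Tris-HCl pH 7, 30 mM NaCl with 1 mM 3'-sialyllactose donor, 1 mM N-acetyllactosamine acceptor and 1 mM inhibitor. Water-insoluble compounds added from 10 mM DMSO stock; DMSO-only control. Samples diluted 12-fold and analysed by HPAEC-PAD. Inhibition from 3'-sialyl-N-acetyllactosamine relative to total sialylated products, with vs without compound.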
# Trypanosoma cruzi [2] = test: Trypanocidal activity against bloodstream form of Trypanosoma cruzi NINOA infected in NIH mouse assessed as reduction in parasitemia at 100 mg/kg, po measured at 2 to 4 hrs post dose by microscopic method; assay type: functional, organism-based
# How it was run: (§1)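 Groups of five female NIH mice (20-25 g) infected intraperitoneally with 2×10^5 bloodstream trypomastigotes. At peak parasitemia (days 19-24), compounds suspended in 4% gum arabic were given orally, 100 mg/kg total dose. Vehicle-only controls. Tail blood examined microscopically at 2, 4 and 6 h after dosing. Parasitemia reduction scored against trypomastigote counts at each interval.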
# Trypanosoma cruzi [3] = test: Trypanocidal activity against bloodstream form of Trypanosoma cruzi NINOA infected in NIH mouse assessed as reduction in parasitemia at 100 mg/kg, po measured at 6 hrs post dose by microscopic method; assay type: functional, organism-based; how it was run: as §1
# Trypanosoma cruzi [4] = test: Trypanocidal activity against trypomastigote stage of Trypanosoma cruzi INC-5 infected in NIH mouse blood assessed as parasite lysis at 50 ug/ml after 24 hrs by optical microscopic method relative to control; assay type: functional
# How it was run: (§2)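 Blood from infected NIH mice was taken by cardiac puncture at peak infection and adjusted to 1×10^6 trypomastigotes/mL. Compounds came from 10 mg/mL DMSO stocks diluted in water; final DMSO below 1%. Incubation was 24 h at 4 °C. Controls were DMSO/H₂O 1:99, untreated blood and reference drug. Trypomastigotes in 5 µL blood were counted by the Brener method at 40×. Percent lysis was taken versus the negative control, with three runs per strain.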
# Trypanosoma cruzi [5] = test: Trypanocidal activity against bloodstream form of Trypanosoma cruzi NINOA infected in NIH mouse assessed as reduction in parasitemia at 100 mg/kg, po measured up to 6 hrs post dose by microscopic method; assay type: functional, organism-based; how it was run: as §1
# Trypanosoma cruzi [6] = test: Trypanocidal activity against trypomastigote stage of Trypanosoma cruzi INC-5 infected in NIH mouse blood after 24 hrs by optical microscopic method; assay type: functional; conditions: INC-5, Blood
# Trypanosoma cruzi [7] = test: Trypanocidal activity against bloodstream form of Trypanosoma cruzi INC-5 infected in NIH mouse assessed as reduction in parasitemia at 100 mg/kg, po measured up to 6 hrs post dose by microscopic method; assay type: functional, organism-based; how it was run: as §1
# Trypanosoma cruzi [8] = test: Trypanocidal activity against trypomastigote stage of Trypanosoma cruzi NINOA infected in NIH mouse blood after 24 hrs by optical microscopic method
# Trypanosoma cruzi [9] = test: Trypanocidal activity against trypomastigote stage of Trypanosoma cruzi NINOA infected in NIH mouse blood assessed as parasite lysis at 50 ug/ml after 24 hrs by optical microscopic method relative to control; assay type: functional; how it was run: as §2
# Trypanosoma cruzi [10] = test: Trypanocidal activity against bloodstream form of Trypanosoma cruzi INC-5 infected in NIH mouse assessed as reduction in parasitemia at 100 mg/kg, po measured at 6 hrs post dose by microscopic method; assay type: functional, organism-based; how it was run: as §1
# Trypanosoma cruzi [11] = test: Trypanocidal activity against bloodstream form of Trypanosoma cruzi INC-5 infected in NIH mouse assessed as reduction in parasitemia at 100 mg/kg, po measured at 2 to 4 hrs post dose by microscopic method; assay type: functional, organism-based; how it was run: as §1
# [12] = Solubility of the compound in water; assay type: physicochemical; conditions: buffer
# Trypanosoma cruzi [13] = test: Trypanocidal activity against bloodstream form of Trypanosoma cruzi NINOA infected in NIH mouse assessed as reduction in parasitemia at 100 mg/kg, po measured at 4 hrs post dose by microscopic method relative to control; assay type: functional; parameters: scale not given: the % may be the effect or the level left; how it was run: as §1
SMILES,inhibition [1],Activity (Trypanosoma cruzi [2]),Activity (Trypanosoma cruzi [3]),Activity (Trypanosoma cruzi [4]),Activity (Trypanosoma cruzi [5]),LC50 (Trypanosoma cruzi [6]),Activity (Trypanosoma cruzi [7]),LC50 (Trypanosoma cruzi [8]),Activity (Trypanosoma cruzi [9]),Activity (Trypanosoma cruzi [10]),Activity (Trypanosoma cruzi [11]),solubility [12],Activity (Trypanosoma cruzi [13])
NC(=O)c1cc[n+](CC2=C(C(=O)[O-])N3C(=O)[C@@H](NC(=O)[C@@H](c4ccccc4)S(=O)(=O)O)[C@H]3SC2)cc1,inactive,Active,inactive,–,–,–,–,–,–,–,–,–,–
O=C(Cn1ccnc1[N+](=O)[O-])NCc1ccccc1 [BENZNIDAZOLE],–,–,–,56%,Active,40.6 µg/mL,Active,46.6 µg/mL,69%,–,–,–,–
CCN1CCN(C(=O)N[C@@H](C(=O)N[C@@H]2C(=O)N3C(C(=O)[O-])=C(CSc4nnnn4C)CS[C@H]23)c2ccc(O)cc2)C(=O)C1=O.[Na+] [CEFOPERAZONE SODIUM],10.1%,Active,inactive,71%,–,23 µg/mL,–,25.8 µg/mL,64%,inactive,Active,–,–
NC(=O)c1cc[n+](CC2=C(C(=O)[O-])N3C(=O)[C@@H](NC(=O)[C@@H](c4ccccc4)S(=O)(=O)[O-])[C@H]3SC2)cc1.[Na+] [CEFSULODIN SODIUM],–,–,–,14%,–,–,–,16.6 µg/mL,87%,–,–,–,–
COc1cc2nc(N3CCN(C(=O)C4COc5ccccc5O4)CC3)nc(N)c2cc1OC.CS(=O)(=O)O (stereo not given) [DOXAZOSIN MESYLATE],5.3%,–,–,89%,–,14.7 µg/mL,–,12.9 µg/mL,97%,–,–,Insoluble,–
COC(=O)Nc1nc2cc(C(=O)c3ccc(F)cc3)ccc2[nH]1 [FLUBENDAZOLE],inactive,–,–,42%,–,–,–,–,41%,–,–,Insoluble,–
O=C(O)C(O)C(O)C(=O)O.O=C(c1ccc(F)cc1)C1CCN(CCn2c(=O)[nH]c3ccccc3c2=O)CC1 [KETANSERIN TARTRATE],–,–,–,73%,–,18.4 µg/mL,–,13.6 µg/mL,89%,–,–,–,–
CC1CS(=O)(=O)CCN1/N=C/c1ccc([N+](=O)[O-])o1 (stereo not given) [NIFURTIMOX],–,–,–,51%,–,–,–,–,66%,–,–,–,–
O=C(O)c1cc(/N=N/c2ccc(S(=O)(=O)Nc3ccccn3)cc2)ccc1O [SULFASALAZINE],37.6%,Active,inactive,10%,–,–,–,19.3 µg/mL,92%,–,–,Insoluble,60%
CC(C)(C)c1ccc(C(O)CCCN2CCC(C(O)(c3ccccc3)c3ccccc3)CC2)cc1 (stereo not given) [TERFENADINE],8.2%,Active,inactive,100%,–,4.5 µg/mL,–,16.3 µg/mL,100%,inactive,Active,Insoluble,–
